From ChEMBL document CHEMBL1641400, “Synthesis of essramycin and comparison of its antibacterial activity” (J Nat Prod, 2010)
Values after ≈ are worked out from the molar mass of the structure shown. Each block holds one compound with its values, some of them ahead of it. Active and inactive are the calls of the source. The calls are words filed in the database; no cut-off is given here.

Legend:
[1] = test system: Staphylococcus aureus; test: Antibacterial activity against methicillin-susceptible Staphylococcus aureus ATCC 25923 up to 64 ug/ml after 24 hrs by broth dilution assay; format: functional, organism-based
Summary of the method: (§1)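 Triplicate broth microdilution in LB and MH broths. Overnight LB cultures were diluted 40-fold into fresh broth and shaken 1 h at 37 °C to mid-log (OD600 ≈ 0.6). They were then diluted to 5 × 10⁵ cfu/mL into 2-fold serial dilutions from 64 to 0.03 µg/mL (≤1.28% DMSO) and held 24 h at 37 °C. MIC is the lowest concentration with no visible growth. Tetracycline, vancomycin and colistin served as positive controls.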

[2] = test system: Enterococcus faecalis; test: Antibacterial activity against Enterococcus faecalis VanB ATCC 51299 up to 64 ug/ml after 24 hrs by broth dilution assay; format: functional, organism-based; summary of the method: as §1
[3] = test system: Escherichia coli; test: Antibacterial activity against Escherichia coli ATCC 25922 up to 64 ug/ml after 24 hrs by broth dilution assay; format: functional, organism-based; summary of the method: as §1
[4] = test system: Klebsiella pneumoniae; test: Antibacterial activity against Klebsiella pneumoniae ATCC 700603 up to 64 ug/ml after 24 hrs by broth dilution assay; format: functional, organism-based; summary of the method: as §1
[5] = test system: Pseudomonas aeruginosa; test: Antibacterial activity against Meropenem-resistant Pseudomonas aeruginosa up to 64 ug/ml after 24 hrs by broth dilution assay; format: functional, organism-based
Summary of the method: (§2)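 Triplicate broth microdilution in LB and in MH broth. Overnight LB cultures diluted 40-fold into fresh broth, shaken 1 h at 37 °C to mid-log (OD600 ≈ 0.6), then diluted to 5 × 10⁵ cfu/mL. Added to 2-fold serial dilutions, 64 to 0.03 µg/mL, with DMSO at most 1.28%. Incubated 24 h at 37 °C; MIC is the lowest concentration with no visible growth. Tetracycline, vancomycin and colistin served as positive controls.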

[6] = test system: Acinetobacter baumannii; test: Antibacterial activity against Meropenem-resistant Acinetobacter baumannii up to 64 ug/ml after 24 hrs by broth dilution assay; format: functional, organism-based; summary of the method: as §2
[7] = test system: Staphylococcus aureus; test: Antibacterial activity against methicillin-susceptible Staphylococcus aureus ATCC 25923 after 24 hrs by disc diffusion assay; format: functional, organism-based
Summary of the method: (§3)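 LB broth cultures were grown to mid-log (OD600 ≈ 0.6) as for broth MIC and streaked as lawns on LB agar. Sterile filter paper discs were loaded with 10 µL of 2-fold serial dilutions (32 to 1 µg/mL) and placed on the lawns. Inhibition zones were measured after 24 h at 37 °C.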

[8] = test system: Enterococcus faecalis; test: Antibacterial activity against Enterococcus faecalis VanB ATCC 51299 after 24 hrs by disc diffusion assay; format: functional, organism-based; summary of the method: as §3
[9] = test system: Escherichia coli; test: Antibacterial activity against Escherichia coli ATCC 25922 after 24 hrs by disc diffusion assay; format: functional, organism-based; summary of the method: as §3
[10] = test system: Klebsiella pneumoniae; test: Antibacterial activity against Klebsiella pneumoniae ATCC 700603 after 24 hrs by disc diffusion assay; format: functional, organism-based; summary of the method: as §3
[11] = test system: Pseudomonas aeruginosa; test: Antibacterial activity against Meropenem-resistant Pseudomonas aeruginosa after 24 hrs by disc diffusion assay; format: functional, organism-based
Summary of the method: (§4)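 LB-broth overnight cultures diluted 40-fold into fresh LB, shaken 1 h at 37 °C, to mid-log (OD600 ≈ 0.6). Lawn streaked on LB agar. Sterile filter-paper discs loaded with 10 µL of 2-fold serial dilutions, 32 to 1 µg/mL. Discs placed on plates, 24 h at 37 °C, then zone of inhibition measured.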

[12] = test system: Acinetobacter baumannii; test: Antibacterial activity against Meropenem-resistant Acinetobacter baumannii after 24 hrs by disc diffusion assay; format: functional, organism-based; summary of the method: as §4
[13] = test system: Staphylococcus aureus; test: Antibacterial activity against methicillin-susceptible Staphylococcus aureus ATCC 25923 compound formulated with carboxymethylcellulose; format: functional, organism-based
[14] = test system: Escherichia coli; test: Antibacterial activity against Escherichia coli ATCC 25922 compound formulated with carboxymethylcellulose; format: functional, organism-based
[15] = test system: Pseudomonas aeruginosa; test: Antibacterial activity against Pseudomonas aeruginosa ATCC 10145 compound formulated with carboxymethylcellulose; format: functional, organism-based
[16] = test system: Bacillus subtilis; test: Antibacterial activity against Bacillus subtilis ATCC 6051 compound formulated with carboxymethylcellulose; format: functional, organism-based
[17] = test system: HepG2; test: Cytotoxicity against human HepG2 cells after 24 hrs by MTT assay; format: cell-based; conditions: HepG2, 24 h
[18] = test system: HEK293; test: Cytotoxicity against HEK293 cells after 24 hrs by MTT assay; format: cell-based; conditions: Homo sapiens, HEK293, 24 h
[19] = Kinetic solubility in phosphate buffer at pH 7.4; format: physicochemical
[20] = Thermodynamic solubility in phosphate buffer at pH 7.4 after 72 hrs; format: physicochemical; conditions: read-out: Therm_solubility
[21] = Protein binding in LB assay broth (above 30 kDa) by ultra filtration method; format: ADME; conditions: read-out: PB (converted)
[22] = Kinetic solubility in water; format: physicochemical
[23] = Thermodynamic solubility in water after 72 hrs; format: physicochemical; conditions: read-out: Therm_solubility

Compound: Cc1cc(=O)n2nc(CC(=O)c3ccccc3)nc2[nH]1 [ESSRAMYCIN]
inhibition [1]: inactive | inhibition [2]: inactive | inhibition [3]: inactive | inhibition [4]: inactive | inhibition [5]: inactive | inhibition [6]: inactive | inhibition [7]: inactive | inhibition [8]: inactive | inhibition [9]: inactive | inhibition [10]: inactive | inhibition [11]: inactive | inhibition [12]: inactive | inhibition [13]: inactive | inhibition [14]: inactive | inhibition [15]: inactive | inhibition [16]: inactive | IC50 [17]: > 200 µM | IC50 [18]: > 200 µM

solubility kinetic [19]: 150 µg/mL (≈ 559 µM) | solubility thermodynamic at 72 h [20]: 898 µg/mL (≈ 3350 µM) | fraction unbound [21]: 0.93 | solubility kinetic [22]: 150 µg/mL (≈ 559 µM) | solubility thermodynamic at 72 h [23]: 175 µg/mL (≈ 652 µM)
Compound: Cc1cc(=O)n2nc(CC(=O)c3ccccc3)[nH]c2n1 [ESSRAMYCIN]
